Data from ChEMBL document CHEMBL3272041, “Quantitative correlations between albumin binding constants and chromatographic Rm values of phenothiazine derivatives” (J Med Chem, 1977).

Legend:
[1] = Oleyl alcohol-water partition coefficient, Rm of the compound measured at 0% methanol by reverse-phase thin layer chromatography; assay type: physicochemical
In short: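 Reversed-phase TLC on Kieselguhr G impregnated with oleyl alcohol. Mobile phases were methanol–water with ammonia and KCl, pH* 10.5, ionic strength 0.1 M, methanol 30–55% (w/w). Each compound had 10–12 Rm determinations at each methanol concentration.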

Albumin [2] = molecular target: T1, Albumin (Bos taurus, UniProt P02769); experiment: Binding affinity to bovine serum albumin by circular dichroic probe technique; assay type: ADME; settings: cattle, isolated protein
[3] = Dissociation constant, pKa of the compound by UV-visible spectrophotometer analysis; assay type: physicochemical
[4] = Octanol-water partition coefficient, log P of the compound; assay type: physicochemical
Albumin [5] = molecular target: T1, Albumin; experiment: Binding affinity to bovine serum albumin; assay type: ADME; settings: cattle, isolated protein
Albumin [6] = molecular target: T1, Albumin; experiment: Binding affinity to bovine serum albumin assessed as intrinsic binding constant; assay type: ADME; settings: cattle, isolated protein
Albumin [7] = molecular target: T1, Albumin; experiment: Binding affinity to bovine serum albumin high affinity site by circular dichroic probe technique; assay type: ADME; settings: cattle, isolated protein
In short: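 Displacement of sulfaethidole from its primary BSA site, followed by circular dichroism. Solutions were in 0.054 M sodium phosphate, pH 7.44 (25 °C), isotonic with NaCl. Reagent concentrations were 1.45 × 10−5 and 2.11 × 10−5 M. Spectra were scanned from 420 to 265 nm in 10-mm cells, with ellipticity read at 280–286 nm, corrected for drug effect on BSA. Apparent K came from the Klotz equation (n = 1) and was extrapolated to zero drug concentration.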

T1 sequence (P02769 whole entry): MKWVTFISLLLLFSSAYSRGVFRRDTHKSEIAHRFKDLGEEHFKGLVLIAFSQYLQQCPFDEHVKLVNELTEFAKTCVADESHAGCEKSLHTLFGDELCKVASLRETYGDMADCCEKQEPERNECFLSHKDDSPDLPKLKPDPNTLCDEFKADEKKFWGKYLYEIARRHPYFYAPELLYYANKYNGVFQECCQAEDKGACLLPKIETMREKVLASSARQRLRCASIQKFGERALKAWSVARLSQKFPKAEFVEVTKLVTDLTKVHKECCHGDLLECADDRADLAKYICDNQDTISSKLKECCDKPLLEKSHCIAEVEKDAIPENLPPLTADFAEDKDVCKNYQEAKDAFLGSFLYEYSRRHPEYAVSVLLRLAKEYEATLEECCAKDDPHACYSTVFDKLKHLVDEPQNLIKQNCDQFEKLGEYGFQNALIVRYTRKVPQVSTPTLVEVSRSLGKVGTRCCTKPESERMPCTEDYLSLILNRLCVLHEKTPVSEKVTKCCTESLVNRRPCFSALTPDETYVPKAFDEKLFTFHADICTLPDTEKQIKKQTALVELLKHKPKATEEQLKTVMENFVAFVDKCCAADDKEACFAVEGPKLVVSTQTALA

Row | Rm [1] | logKa (Albumin [2]) | pKa [3] | logP [4] | Activity (Albumin [7]) [×10⁵ L/mol] | Compound | log K (Albumin [5]) | log K (Albumin [6])
1 | 2.94 | 4.46 | 9.29 |  |  | CN(C)CCCN1c2ccccc2Sc2ccc(C#N)cc21 |  | 
2 | 3.37 | 4.78 | 8.1 |  |  | CCCC(=O)c1ccc2c(c1)N(CCCN1CCN(C)CC1)c1ccccc1S2 [BUTAPERAZINE] |  | 
3 | 4.12 | 4.98 |  |  |  | CN(C)CCCN1c2ccccc2Sc2ccc(Cl)cc21 [CHLORPROMAZINE] |  | 
4 | 2.49 | 4.21 | 8 |  |  | CC(CN1CCN(CCOCCO)CC1)CN1c2ccccc2Sc2ccccc21 (stereo not given) [DIXYRAZINE] |  | 
5 | 2.32 |  |  |  |  | CN1CCCCC1CCN1c2ccccc2Sc2ccc([S+](C)[O-])cc21 (stereo not given) [MESORIDAZINE] |  | 
6 | 3.19 | 4.66 | 9.41 | 4.63 |  | COc1ccc2c(c1)N(CCCN(C)C)c1ccccc1S2 [METHOXYPROMAZINE] | 4.11 | 
7 | 2.67 | 4.36 | 8.1 | 3.8 |  | CN1CCN(CCCN2c3ccccc3Sc3ccccc32)CC1 [PERAZINE] | 4.32 | 3.33
8 | 2.17 | 4.12 | 8.5 |  |  | N#Cc1ccc2c(c1)N(CCCN1CCC(O)CC1)c1ccccc1S2 [PERICIAZINE] |  | 
9 | 2.74 | 4.2 | 7.9 | 3.92 |  | OCCN1CCN(CCCN2c3ccccc3Sc3ccc(Cl)cc32)CC1 [PERPHENAZINE] |  | 
10 | 3.38 | 4.59 |  |  |  | CN1CCN(CCCN2c3ccccc3Sc3ccc(Cl)cc32)CC1 [PROCHLORPERAZINE] |  | 3.7
11 |  |  |  |  | 2.1 | CCc1nnc(NS(=O)(=O)c2ccc(N)cc2)s1 [SULFAETHIDOLE] |  | 
12 | 4.51 | 5.15 |  |  |  | CSc1ccc2c(c1)N(CCC1CCCCN1C)c1ccccc1S2 (stereo not given) [THIORIDAZINE] |  | 
13 | 3.55 | 4.67 |  |  |  | CN1CCN(CCCN2c3ccccc3Sc3ccc(C(F)(F)F)cc32)CC1 [TRIFLUOPERAZINE] |  | 

Row | Compound | Rm [1] | logKa (Albumin [2]) | pKa [3] | logP [4] | Activity (Albumin [7]) [×10⁵ L/mol] | log K (Albumin [5]) | log K (Albumin [6])
14 | OCCN1CCN(CCCN2c3ccccc3Sc3ccc(C(F)(F)F)cc32)CC1 [FLUPHENAZINE] | 3.03 |  |  | 4.47 |  |  | 
15 | CN(C)CCCN1c2ccccc2Sc2ccccc21 [PROMAZINE] | 3.43 | 4.54 | 9.42 | 4.68 |  | 3.95 | 3.45
16 | CN(C)CCCN1c2ccccc2Sc2ccc(C(F)(F)F)cc21 [TRIFLUPROMAZINE] | 4.24 | 5.17 |  |  |  | 4.58 | 3.99
